These results are taken from ChEMBL document CHEMBL3091445, “The 3,7-diazabicyclo[3.3.1]nonane scaffold for subtype selective nicotinic acetylcholine receptor ligands. Part 2: carboxamide derivatives with different spacer motifs” (Bioorg Med Chem, 2013).

Activity calls are given as the source filed them. The calls are words filed in the database; no cut-off is given here.

Assay [1] addresses Neuronal acetylcholine receptor; alpha4/beta2 (Rattus norvegicus, UniProt P09483+P12390). Description: Displacement of [3H]epibatidine from Sprague-Dawley rat brain alpha4beta2 nAChR after 90 mins by liquid scintillation counting analysis. The gist of the method:
(§1)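 Radioligand competition binding gave Ki values, reported as mean ± SEM from 2–10 independent experiments.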
On the technique in general: Displacement assays read how much labelled ligand stays bound in the presence of the test substance.

Assay [2] is described as follows: Displacement of [3H]epibatidine from calf adrenal alpha3beta4 nAChR after 90 mins by liquid scintillation counting analysis. Also on record: species or system Bos taurus.
Assay [3] has as its target T1, Neuronal acetylcholine receptor; alpha4/beta2 (Homo sapiens) (UniProt P17787+P43681). The assay can be described thus: Antagonist activity at human alpha4beta2 nAChR expressed in Xenopus oocytes assessed as inhibition of acetylcholine-induced effect at 1 uM incubated for 8 secs followed by compound washout measured after 241 secs by two-electrode voltage clamp technique. Type of assay: cell-based.

Assay [4] deals with Neuronal acetylcholine receptor subunit alpha-7 (Homo sapiens) (UniProt P36544). The assay can be described thus: Antagonist activity at human alpha7 nAChR expressed in Xenopus oocytes assessed as inhibition of acetylcholine-induced effect at 1 uM incubated for 12 secs followed by compound washout measured after 181 secs by two-electrode voltage clamp technique. Type of assay: cell-based.
Sequence of Neuronal acetylcholine receptor subunit alpha-7 (Homo sapiens) (P36544 whole entry): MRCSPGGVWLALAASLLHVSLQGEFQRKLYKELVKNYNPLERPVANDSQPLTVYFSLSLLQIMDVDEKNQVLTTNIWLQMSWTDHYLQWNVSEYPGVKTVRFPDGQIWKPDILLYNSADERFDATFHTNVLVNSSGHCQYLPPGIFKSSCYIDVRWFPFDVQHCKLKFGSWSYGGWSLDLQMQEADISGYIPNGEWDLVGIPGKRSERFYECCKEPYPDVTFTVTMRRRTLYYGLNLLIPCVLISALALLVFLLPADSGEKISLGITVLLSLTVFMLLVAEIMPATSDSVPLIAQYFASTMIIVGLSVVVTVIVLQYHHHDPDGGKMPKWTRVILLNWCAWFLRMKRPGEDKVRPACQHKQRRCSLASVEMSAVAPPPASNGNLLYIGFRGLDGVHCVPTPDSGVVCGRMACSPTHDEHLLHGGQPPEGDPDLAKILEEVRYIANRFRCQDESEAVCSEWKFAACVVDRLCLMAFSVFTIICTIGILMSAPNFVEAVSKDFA

The target in assay [5] is T1, Neuronal acetylcholine receptor; alpha4/beta2 (Homo sapiens). Description: Partial agonist activity at human alpha4beta2 nAChR expressed in Xenopus oocytes at 10 uM incubated for 8 secs followed by compound washout measured after 241 secs by two-electrode voltage clamp technique. Format: cell-based. (Two-electrode voltage clamp is typically applied to oocytes expressing channels or transporters.)

Assay [6] can be described thus: Displacement of [3H]epibatidine from Torpedo californica electroplax (alpha1)2beta1gammadelta nAChR after 90 mins by liquid scintillation counting analysis. Also on record: species or system Tetronarce californica.
Assay [7] deals with T2, Nicotinic acetylcholine receptor alpha1/beta1/epsilon/delta (Mus musculus) (UniProt P04756+P09690+P02716+P20782). The assay can be described thus: Agonist activity at mouse muscle alpha1beta1epsilondelta nAChR expressed in Xenopus oocytes at 1 uM incubated for 8 secs followed by compound washout measured after 241 secs by two-electrode voltage clamp technique. Type of assay: cell-based.

In assay [8] the target is T1, Neuronal acetylcholine receptor; alpha4/beta2 (Homo sapiens). The assay can be described thus: Partial agonist activity at human alpha4beta2 nAChR expressed in Xenopus oocytes at 1 uM incubated for 8 secs followed by compound washout measured after 241 secs by two-electrode voltage clamp technique. Type of assay: cell-based.
For assay [9], the target named is T2, Nicotinic acetylcholine receptor alpha1/beta1/epsilon/delta (Mus musculus). The assay can be described thus: Antagonist activity at mouse muscle alpha1beta1epsilondelta nAChR expressed in Xenopus oocytes assessed as inhibition of acetylcholine-induced effect at 1 uM incubated for 8 secs followed by compound washout measured after 241 secs by two-electrode voltage clamp technique. Type of assay: cell-based.

Assay [10] shares this target. Description: Agonist activity at mouse muscle alpha1beta1epsilondelta nAChR expressed in Xenopus oocytes at 10 uM incubated for 8 secs followed by compound washout measured after 241 secs by two-electrode voltage clamp technique. Type of assay: cell-based.
In assay [11] the target is T3, Neuronal acetylcholine receptor; alpha3/beta4 (Homo sapiens) (UniProt P30926+P32297). The assay can be described thus: Antagonist activity at human alpha3beta4 nAChR expressed in Xenopus oocytes at 1 uM incubated for 8 secs followed by compound washout measured after 241 secs by two-electrode voltage clamp technique. Type of assay: cell-based.
Assay [12] concerns the target Neuronal acetylcholine receptor subunit alpha-7 (Homo sapiens) (UniProt P36544). Description: Agonist activity at human alpha7 nAChR expressed in Xenopus oocytes at 1 uM incubated for 12 secs followed by compound washout measured after 181 secs by two-electrode voltage clamp technique. Type of assay: cell-based.
Assay [13] deals with T3, Neuronal acetylcholine receptor; alpha3/beta4 (Homo sapiens). The assay can be described thus: Agonist activity at human alpha3beta4 nAChR expressed in Xenopus oocytes at 1 uM incubated for 8 secs followed by compound washout measured after 241 secs by two-electrode voltage clamp technique. Format: cell-based.
Assay [14] concerns the target Neuronal acetylcholine receptor subunit alpha-7 (Rattus norvegicus, UniProt Q05941). The assay can be described thus: Displacement of [3H]methyllycaconitine from Sprague-Dawley rat brain alpha7 nAChR after 120 mins by liquid scintillation counting analysis. Type of assay: tissue-based. The gist of the method: as §1
Assay [15] deals with T3, Neuronal acetylcholine receptor; alpha3/beta4 (Homo sapiens). Description: Agonist activity at human alpha3beta4 nAChR expressed in Xenopus oocytes at 10 uM incubated for 8 secs followed by compound washout measured after 241 secs by two-electrode voltage clamp technique. Type of assay: cell-based.
The target of assay [16] is Neuronal acetylcholine receptor subunit alpha-7 (Homo sapiens) (UniProt P36544). Description: Agonist activity at human alpha7 nAChR expressed in Xenopus oocytes at 10 uM incubated for 12 secs followed by compound washout measured after 181 secs by two-electrode voltage clamp technique. Format: cell-based.

Sequence of Neuronal acetylcholine receptor; alpha4/beta2 (P09483 whole entry): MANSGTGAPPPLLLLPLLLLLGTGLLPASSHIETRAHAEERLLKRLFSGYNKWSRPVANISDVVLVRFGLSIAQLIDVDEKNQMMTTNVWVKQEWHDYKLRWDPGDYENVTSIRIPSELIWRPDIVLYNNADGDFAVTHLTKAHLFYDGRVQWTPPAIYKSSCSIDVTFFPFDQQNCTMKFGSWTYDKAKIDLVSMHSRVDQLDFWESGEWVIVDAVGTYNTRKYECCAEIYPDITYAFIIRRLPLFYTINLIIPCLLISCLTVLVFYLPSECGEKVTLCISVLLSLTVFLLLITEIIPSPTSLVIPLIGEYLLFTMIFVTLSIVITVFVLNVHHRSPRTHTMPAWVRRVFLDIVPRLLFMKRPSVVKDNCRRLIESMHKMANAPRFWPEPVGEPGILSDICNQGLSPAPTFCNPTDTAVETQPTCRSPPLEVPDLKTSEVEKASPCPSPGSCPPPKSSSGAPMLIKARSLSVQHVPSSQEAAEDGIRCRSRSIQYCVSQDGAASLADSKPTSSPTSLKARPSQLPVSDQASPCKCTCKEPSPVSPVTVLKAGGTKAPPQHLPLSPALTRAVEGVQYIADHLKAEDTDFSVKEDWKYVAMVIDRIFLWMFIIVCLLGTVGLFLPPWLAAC
Sequence of Neuronal acetylcholine receptor; alpha4/beta2 (P12390 whole entry): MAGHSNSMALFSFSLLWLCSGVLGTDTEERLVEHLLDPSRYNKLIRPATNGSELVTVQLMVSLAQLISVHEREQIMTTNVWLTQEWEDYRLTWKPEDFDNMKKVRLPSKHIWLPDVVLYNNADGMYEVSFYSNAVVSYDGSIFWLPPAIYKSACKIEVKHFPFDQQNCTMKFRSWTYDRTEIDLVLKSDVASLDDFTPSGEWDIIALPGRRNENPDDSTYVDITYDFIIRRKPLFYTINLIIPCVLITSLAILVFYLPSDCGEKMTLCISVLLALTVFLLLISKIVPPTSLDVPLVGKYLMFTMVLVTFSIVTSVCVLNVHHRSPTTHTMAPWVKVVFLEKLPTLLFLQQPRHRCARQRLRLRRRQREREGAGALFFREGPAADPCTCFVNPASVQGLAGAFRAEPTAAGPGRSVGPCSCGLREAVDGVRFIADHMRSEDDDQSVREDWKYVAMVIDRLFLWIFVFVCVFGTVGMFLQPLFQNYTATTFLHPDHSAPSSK
Sequence of Neuronal acetylcholine receptor subunit alpha-7 (Q05941 whole entry): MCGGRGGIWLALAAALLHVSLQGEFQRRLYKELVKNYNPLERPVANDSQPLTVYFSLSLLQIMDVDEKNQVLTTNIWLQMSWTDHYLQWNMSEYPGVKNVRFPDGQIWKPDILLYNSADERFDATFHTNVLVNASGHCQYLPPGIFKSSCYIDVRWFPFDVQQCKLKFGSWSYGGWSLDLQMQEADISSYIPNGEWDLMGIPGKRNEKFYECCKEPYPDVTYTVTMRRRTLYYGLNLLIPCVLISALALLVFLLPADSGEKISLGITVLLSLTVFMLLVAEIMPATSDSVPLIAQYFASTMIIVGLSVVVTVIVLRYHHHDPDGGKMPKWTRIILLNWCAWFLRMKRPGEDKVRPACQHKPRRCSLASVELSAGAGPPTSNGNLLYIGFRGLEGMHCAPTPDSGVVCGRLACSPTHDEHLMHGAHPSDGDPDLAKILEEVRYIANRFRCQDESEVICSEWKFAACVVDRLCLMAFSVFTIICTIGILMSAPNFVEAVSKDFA

Regarding `O=C(c1ccc(-n2ccnc2)cc1)N1C[C@@H]2CNC[C@@H](C2)C1`, the Ki in assay [1] is 5.6 nM; in assay [2], above 1000 nM; in assay [6] it was above 5000 nM; in [14], above 1000 nM. In addition, in assay [3], the “antagonist activity (active/inactive)” value is “Active”. Besides, the inhibition entry in assay [4] and in assay [9] was “inactive” each time. Also, the outcome in assay [5] and in assay [8] was Active. In addition, the result in [7], in [10], in assay [11], in assay [12], in [13] and in assay [15] was inactive.
Regarding `CS(=O)(=O)c1ccc(CC(=O)N2C[C@@H]3CNC[C@@H](C3)C2)cc1`, the Ki in assay [1] is 22.9 nM; in assay [2], above 5000 nM; in assay [6], above 5000 nM; in assay [14], above 5000 nM. For the same compound, in assay [3], the “antagonist activity (active/inactive)” value is “Active”. The inhibition entry in assay [4] and in assay [9] was “inactive” each time. Also, the result in [5] and in assay [8] was Active. For the same compound, the outcome in [7], in assay [10], in assay [11], in assay [12], in [13] and in assay [15] was inactive.
Take `COc1ccc(C#CC(=O)N2C[C@@H]3CNC[C@@H](C3)C2)cc1OC`: the Ki in assay [1] was 2.1 nM; in [2], above 1000 nM; in assay [6], above 5000 nM; in assay [14], above 1000 nM. For the same compound, in assay [3], the “antagonist activity (active/inactive)” value is “Active”. In addition, the inhibition result in assay [4] is “inactive”. The outcome in assay [5] was Active. Besides, in [9], the inhibition result is “Active”. The result in assay [10], in assay [11] and in assay [15] was inactive.
For the compound `O=C(c1ccc(-c2cccnc2)cc1)N1C[C@@H]2CNC[C@@H](C2)C1`, the Ki in [1] was 25 nM; in [2], above 1000 nM; in assay [6], above 5000 nM; in [14] it was above 1000 nM. Also, the “antagonist activity (active/inactive)” value in [3] is “Active”. For the same compound, the inhibition result in assay [4] and in assay [9] was “inactive” in each case. Further, the result in assay [5] and in [8] was Active. Also, the result in assay [7], in [10], in assay [11], in assay [12], in assay [13] and in assay [15] was inactive.
Consider `O=C(C#Cc1ccc2c(c1)OCO2)N1C[C@@H]2CNC[C@@H](C2)C1`, for which the inhibition constant Ki in [1] was 3.1 nM; in assay [2] it was above 1000 nM; in assay [6] it was above 5000 nM; in assay [14] it was above 1000 nM. Moreover, the “antagonist activity (active/inactive)” value in assay [3] is “Active”. In addition, the inhibition result in [4] and in assay [9] was “inactive” in each case. In addition, the outcome in assay [5] was Active. Further, the outcome in [10], in [11] and in [15] was inactive.
Turning to `O=C(Cc1cccnc1)N1C[C@@H]2CNC[C@@H](C2)C1`, the inhibition constant Ki in assay [1] was 11.2 nM; in assay [2] it was above 1000 nM; in assay [6] it was above 5000 nM; in assay [14] it was above 1000 nM. For the same compound, the inhibition entry in assay [4] and in assay [9] was “inactive” throughout. The result in [5] and in [8] was Active. Also, the result in [7], in assay [10], in [11], in assay [12], in assay [13] and in assay [15] was inactive.
With `COc1ccc(C#CC(=O)N2C[C@@H]3CNC[C@@H](C3)C2)cc1Cl`, the inhibition constant (Ki) was 0.991 nM in assay [1], above 1000 nM in assay [2], above 5000 nM in [6] and above 1000 nM in assay [14]. For the same compound, the “antagonist activity (active/inactive)” value in assay [3] is “Active”. Also, the inhibition entry in [4] and in assay [9] was “inactive” each time. Further, the result in assay [5] was Active. In addition, the outcome in assay [10], in assay [11] and in [15] was inactive.
Regarding `O=C([C@@H]1C[C@H]1c1ccccc1)N1C[C@@H]2CNC[C@@H](C2)C1`, the Ki in [1] was 1.2 nM; in [14], above 10000 nM. Besides, in [3], the “antagonist activity (active/inactive)” value was “Active”. In addition, the inhibition result in [4] and in [9] was “inactive” throughout. Further, the outcome in assay [16] and in [15] was Active. The result in assay [10] was inactive.
In the case of `O=C(/C=C/c1ccccc1)N1C[C@@H]2CNC[C@@H](C2)C1`, the Ki in assay [1] is 55.1 nM; in [2], above 5000 nM; in [6], above 10000 nM; in assay [14], above 5000 nM. For the same compound, the inhibition result in [4] and in assay [9] was “inactive” in each case. Further, the outcome in assay [5] and in assay [8] was Active. For the same compound, the result in assay [7], in [10], in assay [11], in assay [12], in assay [13] and in assay [15] was inactive.
For the compound `O=C(c1ccc(-c2ccncc2)cc1)N1C[C@@H]2CNC[C@@H](C2)C1`, the Ki in [1] was 7.1 nM; in [2], above 1000 nM; in assay [6], above 5000 nM; in [14], above 1000 nM. In [3], the “antagonist activity (active/inactive)” value was “Active”. Also, the inhibition entry in assay [4] and in assay [9] was “inactive” throughout. In addition, the outcome in [5] and in assay [8] was Active. Besides, the outcome in assay [7], in assay [10], in [11], in assay [12], in [13] and in [15] was inactive.
For the compound `O=C(/C=C/c1ccncc1)N1C[C@@H]2CNC[C@@H](C2)C1`, the Ki in [1] is 1.03 nM; in assay [2] it was above 1000 nM; in assay [6], above 5000 nM; in [14], above 10000 nM. Besides, the inhibition entry in assay [4] and in assay [9] was “inactive” in each case. The result in [5] and in assay [8] was Active. Further, the result in [7], in [10], in assay [11], in assay [12], in [13] and in assay [15] was inactive.

For orientation: Ki means the dissociation constant of the complex between target and ligand, obtained from inhibition or displacement. Low values mean a stronger hold on the target, high ones a looser hold on the target.
